Published values pooled from the literature.
Lines come from different studies, so protocols differ.
Target: RAF proto-oncogene serine/threonine-protein kinase (RAF1, Homo sapiens, UniProt P04049)

Compound | read-out | technique | concentration | remaining binding [%]
O=C(Nc1c[nH]nc1C(=O)NC1CCNCC1)c1cc(F)cc(F)c1 | binding | competition with immobilised ligand | 1 µM | 100
O=C(c1ccc(Nc2ncc(Cl)c(-c3ccc(Cl)s3)n2)cc1)N1CCC(N2CCCC2)CC1 | binding | competition with immobilised ligand | 1 µM | 45
COc1ccc2c(O[C@@H]3C[C@H]4C(=O)N[C@]5(C(=O)O)CC5/C=C\CCCCC[C@H](NC(=O)OC5CCCC5)C(=O)N4C3)cc(-c3csc(NC(=O)C(C)C)n3)nc2c1C (stereo partly drawn) | cell-free assay | competition with immobilised ligand | 1 µM | 95
N#Cc1ccccc1CSc1nnc2c(n1)[nH]c1ccccc12 | binding | competition with immobilised ligand | 10 µM | 100
COc1cnc(Nc2cccc(S(N)(=O)=O)c2)nc1N1CCN(c2ccccc2)C(=O)C1 | binding | competition with immobilised ligand | 1 µM | 98
O=C(Nc1cccnn1)N1CC(C/C=C/c2cncc(Oc3ccc(C(F)(F)F)cn3)n2)C1 | cell-free assay | competition with immobilised ligand | 1 µM | 100
CC(C)(C)c1ccc(-c2nc(CBr)nn2-c2cccc(O)c2)cc1 | cell-free assay | competition with immobilised ligand | 10 µM | 87
CCN1CCN(Cc2ccc(C(=O)Nc3ccc(C)c(Oc4ccc5c(c4)CC(=O)N5)c3)cc2C(F)(F)F)CC1 | binding | competition with immobilised ligand | 1 µM | 95
C[C@@H]1CN(c2ccc3ncc(-c4ccc5[nH]nc(C6CC6)c5c4)n3n2)C[C@H](C)O1 | binding | competition with immobilised ligand | 50 nM | 100
N[C@H]1CCN(c2nccc(-c3cnn4ncccc34)n2)C1 | binding | – | 1 µM | 100
CNC(=O)Nc1ccc2c(c1)[C@@]1(CC2)OC(=O)N(CC(=O)N(Cc2ccc(F)cc2)[C@@H](C)C(F)(F)F)C1=O | cell-free assay | competition with immobilised ligand | 1 µM | 100
F[C@@H]1CCN(c2nccc(-c3cnn4ncccc34)n2)C1 | binding | – | 1 µM | 100
O=C(NC[C@@H]1[C@H]2CN(C(=O)OCc3cc(C(F)(F)F)cc(C(F)(F)F)c3)C[C@@H]12)c1ccc2[nH]nnc2c1 | cell-free assay | competition with immobilised ligand | 1 µM | 100
O=C(NCCCN1CCOCC1)c1ccc(Nc2nccc(-c3cc4ccccc4s3)n2)cc1 | binding | competition with immobilised ligand | 1 µM | 65
Cn1nc(C(=O)NCc2ccc(C(=O)O)cc2)cc1-c1ccc2[nH]ccc2c1 | cell-free assay | competition with immobilised ligand | 0.1 µM | 70
CN(C)c1ncc(F)c(-c2cnn3ncccc23)n1 | binding | – | 1 µM | 96
Cc1nccc(COC(=O)N2C[C@@H]3[C@@H](CNC(=O)c4ccc5[nH]nnc5c4)[C@@H]3C2)n1 | cell-free assay | competition with immobilised ligand | 1 µM | 94
CC1CCCN1c1nccc(-c2cnn3ncccc23)n1 (stereo not drawn) | binding | – | 1 µM | 100
CCC(=O)N[C@@H]1CC[C@H](C(=O)N(C)c2ccc(-c3nc4ccccc4o3)cc2)C1 | cell-free assay | competition with immobilised ligand | 1 µM | 94
COc1ncc2cc3ccccc3nc2c1C#N | cell-free assay | competition with immobilised ligand | 5 µM | 93
C[C@H]1CCN(c2nccc(-c3cnn4ncccc34)n2)C1 | binding | – | 1 µM | 90
O=C(NCCCN1CCOCC1)c1ccc(Nc2ncc(Cl)c(-c3ccc(Cl)s3)n2)cc1 | binding | competition with immobilised ligand | 1 µM | 89
CNC(=O)[C@@H]1CC[C@@H](n2c(-c3ccc4cnccc4c3)nc3ccc(C(=O)NCc4cccc(C(N)=O)c4)cc32)C1 | binding | competition with immobilised ligand | 1 µM | 82
CN(CCCC(F)(F)F)c1nccc(-c2cnn3ncccc23)n1 | binding | – | 1 µM | 83
